These results are taken from ChEMBL document CHEMBL1142684, “Application of a flexible synthesis of (5R)-thiolactomycin to develop new inhibitors of type I fatty acid synthase” (J Med Chem, 2005).

The test system of one experiment is Mus musculus. Description: Maximum amount of weight loss in Balb/C mice after 7 days of 60 mg/kg intraperitoneal administration. The class given is functional. A digest of the protocol:
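Balb/C mice were given a single ip dose of 60 mg/kg in 100 µL DMSO (stock 10 mg/mL in DMSO), or vehicle alone. Mice were weighed daily until treated animals returned to pretreatment weight. The value is the maximum weight loss measured over 7 days.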

The target in a further experiment is Fatty acid synthase (Homo sapiens, UniProt P49327). Put plainly: Inhibitory concentration against purified human fatty acid synthase activity in ZR-75-1 breast cancer cells. The method in brief:
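FAS purified from ZR-75-1 human breast cancer cells (2 µg per well). Overall reaction read at 37 °C as malonyl-CoA-dependent NADPH oxidation at 340 nm, every 10 s for 5 min. Average of duplicate runs; neg means IC50 > 50 µg/mL.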

For experiment [1], the system named is MCF7. Put plainly: Inhibitory concentration against MCF-7 breast cancer cells in XTT assay (non radioactive assay). The class given is functional, cell-based, Homo sapiens. The method in brief: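 MCF-7 human breast cancer cells, cytotoxicity measured by XTT cell proliferation assay (nonradioactive). The procedure was adapted from the kit instructions. IC50 is the average of duplicate runs.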
(In general: Tetrazolium dyes change colour on reduction, which living cells bring about.)

The subject of experiment [2] is MCF7. Description: Inhibitory concentration against fatty acid synthesis in MCF-7 breast cancer cells. The class given is functional, cell-based, Homo sapiens.
Where [3] appears, read: Homo sapiens, MCF7, read-out: IC50.

What is called IC50 is the concentration needed to halve the response being measured.

The structures appear in SMILES notation. Values after ≈ are worked out from the molar mass of the structure shown.

Fatty acid synthase, sequence (P49327 whole entry): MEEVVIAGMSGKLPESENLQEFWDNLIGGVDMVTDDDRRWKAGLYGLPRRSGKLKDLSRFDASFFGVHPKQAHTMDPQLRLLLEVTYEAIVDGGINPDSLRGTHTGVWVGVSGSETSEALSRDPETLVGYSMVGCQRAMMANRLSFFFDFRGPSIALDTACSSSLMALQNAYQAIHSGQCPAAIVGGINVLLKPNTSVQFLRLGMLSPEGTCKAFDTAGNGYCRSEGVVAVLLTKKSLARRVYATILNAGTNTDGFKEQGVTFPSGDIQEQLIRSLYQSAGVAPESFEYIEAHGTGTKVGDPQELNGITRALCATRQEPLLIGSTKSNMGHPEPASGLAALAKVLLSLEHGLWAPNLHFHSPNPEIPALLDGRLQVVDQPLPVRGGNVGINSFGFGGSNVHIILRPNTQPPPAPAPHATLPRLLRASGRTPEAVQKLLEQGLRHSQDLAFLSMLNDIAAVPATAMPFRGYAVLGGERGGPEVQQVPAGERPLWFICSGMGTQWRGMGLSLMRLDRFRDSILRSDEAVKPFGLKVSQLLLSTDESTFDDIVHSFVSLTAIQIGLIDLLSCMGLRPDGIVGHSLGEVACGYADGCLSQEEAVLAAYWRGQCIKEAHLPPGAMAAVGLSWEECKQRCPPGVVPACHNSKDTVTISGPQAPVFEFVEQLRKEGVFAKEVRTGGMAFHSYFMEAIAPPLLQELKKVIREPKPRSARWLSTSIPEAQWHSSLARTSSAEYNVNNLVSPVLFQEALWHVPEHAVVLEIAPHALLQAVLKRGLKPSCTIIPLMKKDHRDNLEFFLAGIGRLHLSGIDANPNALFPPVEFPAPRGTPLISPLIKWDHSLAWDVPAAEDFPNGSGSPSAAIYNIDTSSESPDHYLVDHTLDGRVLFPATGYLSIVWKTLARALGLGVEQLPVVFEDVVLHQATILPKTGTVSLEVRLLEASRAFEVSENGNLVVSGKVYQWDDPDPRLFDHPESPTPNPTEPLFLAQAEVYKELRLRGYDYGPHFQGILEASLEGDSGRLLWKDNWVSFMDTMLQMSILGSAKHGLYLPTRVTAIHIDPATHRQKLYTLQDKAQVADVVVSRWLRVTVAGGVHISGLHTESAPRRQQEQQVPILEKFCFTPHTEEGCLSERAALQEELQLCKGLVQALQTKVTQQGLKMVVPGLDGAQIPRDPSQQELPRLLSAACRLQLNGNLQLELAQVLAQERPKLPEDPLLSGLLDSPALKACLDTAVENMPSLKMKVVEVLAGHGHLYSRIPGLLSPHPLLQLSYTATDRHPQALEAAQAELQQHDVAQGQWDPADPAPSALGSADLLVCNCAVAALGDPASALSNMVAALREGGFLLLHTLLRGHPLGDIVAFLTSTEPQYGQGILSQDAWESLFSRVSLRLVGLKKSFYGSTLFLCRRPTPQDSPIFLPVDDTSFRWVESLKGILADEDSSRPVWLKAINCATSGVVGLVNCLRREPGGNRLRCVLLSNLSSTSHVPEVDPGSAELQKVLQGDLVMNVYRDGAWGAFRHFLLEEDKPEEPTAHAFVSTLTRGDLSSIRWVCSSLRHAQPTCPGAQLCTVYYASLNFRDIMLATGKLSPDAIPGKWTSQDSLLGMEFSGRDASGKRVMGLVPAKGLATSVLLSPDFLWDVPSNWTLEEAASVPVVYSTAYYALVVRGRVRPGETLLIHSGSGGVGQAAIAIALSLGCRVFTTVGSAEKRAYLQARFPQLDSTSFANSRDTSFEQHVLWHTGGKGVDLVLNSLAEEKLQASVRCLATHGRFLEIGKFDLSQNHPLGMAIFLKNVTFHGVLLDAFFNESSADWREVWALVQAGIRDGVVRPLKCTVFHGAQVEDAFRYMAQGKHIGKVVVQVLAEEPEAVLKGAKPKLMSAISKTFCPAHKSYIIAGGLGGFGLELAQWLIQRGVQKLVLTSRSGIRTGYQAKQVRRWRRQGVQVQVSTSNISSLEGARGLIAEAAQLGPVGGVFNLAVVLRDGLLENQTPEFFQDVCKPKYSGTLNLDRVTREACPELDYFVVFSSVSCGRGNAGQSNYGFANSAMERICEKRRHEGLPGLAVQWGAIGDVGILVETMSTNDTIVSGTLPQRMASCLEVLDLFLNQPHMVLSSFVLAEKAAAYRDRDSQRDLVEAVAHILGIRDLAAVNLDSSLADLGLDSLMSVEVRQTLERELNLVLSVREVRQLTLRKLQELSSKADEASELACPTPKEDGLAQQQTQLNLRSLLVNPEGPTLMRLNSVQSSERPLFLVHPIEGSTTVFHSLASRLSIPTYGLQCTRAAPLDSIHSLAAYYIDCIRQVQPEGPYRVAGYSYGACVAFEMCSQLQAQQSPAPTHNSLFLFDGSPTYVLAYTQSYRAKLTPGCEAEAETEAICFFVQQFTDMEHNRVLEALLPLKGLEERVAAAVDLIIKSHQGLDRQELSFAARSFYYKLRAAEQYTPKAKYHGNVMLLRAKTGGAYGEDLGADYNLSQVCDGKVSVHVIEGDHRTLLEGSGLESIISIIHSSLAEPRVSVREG

In turn, `C=CCNC(=O)COC1=CC(=O)S[C@]1(C)CCCCCCCC` displayed a Weight loss with Mus musculus of 2.4%. The results for the IC50 against Fatty acid synthase, in the experiment on MCF7 [1] (setting [3]) and in the experiment on MCF7 [2] (setting [3]) were more than 147 µM, 12.1 µg/mL (≈ 35.6 µM) and more than 50 µg/mL, respectively.
The corresponding values for `CCCCCCCC[C@@]1(C)SC(=O)C=C1OCC(=O)OCC` are 2.7%, more than 152 µM, 35.3 µg/mL (≈ 107 µM) and 10.8 µg/mL (≈ 32.9 µM).
Consider `C[C@]1(Cc2ccccc2)SC(O)=CC1=O`, for which the Weight loss with Mus musculus amounted to 1.6%. The IC50 was more than 227 µM against Fatty acid synthase, more than 80 µg/mL with MCF7 [1] (setting [3]) and more than 50 µg/mL with MCF7 [2] (setting [3]).
Compound `C=CCOC(=O)OC1=CC(=O)S[C@]1(C)CCCCCCCC` had a Weight loss in the experiment with Mus musculus of 3.4%. Also, the IC50 against Fatty acid synthase was 20.8 µM; in the experiment with MCF7 [1] (setting [3]) it was 37.3 µg/mL (≈ 114 µM); with MCF7 [2] (setting [3]), 14.2 µg/mL (≈ 43.5 µM).
As for `CCCCCCCC[C@@]1(C)SC(O)=C(C)C1=O`, the Weight loss in the experiment with Mus musculus is 0%. For the same compound, the IC50 on Fatty acid synthase is 192 µM; with MCF7 [1] (setting [3]), 48 µg/mL (≈ 187 µM); in the experiment on MCF7 [2] (setting [3]) it was 16.5 µg/mL (≈ 64.3 µM).
In the case of `CCCCCCCC[C@@]1(C)SC(O)=C(C(C)=O)C1=O`, in the experiment with Mus musculus, the Weight loss worked out at 8.2%. Moreover, the results for the IC50 at Fatty acid synthase, in the experiment on MCF7 [1] (setting [3]) and in the experiment on MCF7 [2] (setting [3]) were more than 176 µM, 12.5 µg/mL (≈ 43.9 µM) and 12 µg/mL (≈ 42.2 µM), respectively.
`CCCCCCCC[C@@]1(C)SC(O)=CC1=O` gave a Weight loss with Mus musculus of 2%. Moreover, the 50% inhibitory concentration (IC50) against Fatty acid synthase is 16.5 µM; in the experiment on MCF7 [1] (setting [3]), 17.6 µg/mL (≈ 72.6 µM); with MCF7 [2] (setting [3]), 12.6 µg/mL (≈ 52 µM).
Turning to `CCCCCC[C@@]1(C)SC(=O)C=C1OC`, the IC50 is more than 219 µM on Fatty acid synthase, 9.4 µg/mL (≈ 41.2 µM) with MCF7 [1] (setting [3]) and 14 µg/mL (≈ 61.3 µM) in the experiment with MCF7 [2] (setting [3]).
The corresponding values for `CCCCCCCC[C@@]1(C)SC(=O)C=C1OC` are more than 195 µM, 16.4 µg/mL (≈ 64 µM) and more than 50 µg/mL.
Take `CCCCCC[C@@]1(C)SC(=O)C=C1OCCCCCl`: the values for the IC50 against Fatty acid synthase, with MCF7 [1] (setting [3]) and in the experiment on MCF7 [2] (setting [3]) were more than 164 µM, 20.8 µg/mL (≈ 68.2 µM) and 8.6 µg/mL (≈ 28.2 µM), respectively.
For `C/C=C/C(C)=C/[C@@]1(C)SC(O)=CC1=O`, the Weight loss in the experiment on Mus musculus is 4.1%. Besides, the results for the IC50 on Fatty acid synthase, in the experiment with MCF7 [1] (setting [3]) and in the experiment on MCF7 [2] (setting [3]) were more than 238 µM, more than 80 µg/mL and 17.3 µg/mL (≈ 82.3 µM), respectively.
For the compound `C=CCC1(CC=C)C(=O)S[C@](C)(CCCCCCCC)C1=O`, the results for the IC50 at Fatty acid synthase, with MCF7 [1] (setting [3]) and with MCF7 [2] (setting [3]) were more than 155 µM, 40.5 µg/mL (≈ 126 µM) and more than 50 µg/mL, respectively.
Regarding `C=CCOC1=CC(=O)S[C@]1(C)CCCCCCCC`, the IC50 was more than 177 µM at Fatty acid synthase, 14.5 µg/mL (≈ 51.3 µM) in the experiment on MCF7 [1] (setting [3]) and more than 50 µg/mL in the experiment with MCF7 [2] (setting [3]).
As for `CCCCCC[C@@]1(C)SC(=O)C=C1OCC(=O)OCC`, the IC50 at Fatty acid synthase was more than 166 µM; in the experiment on MCF7 [1] (setting [3]), 39.6 µg/mL (≈ 132 µM); in the experiment on MCF7 [2] (setting [3]), 14.2 µg/mL (≈ 47.3 µM).
With `C=CCC1(C)C(=O)S[C@](C)(CCCCCCCC)C1=O` (some centres undefined), the figures for the IC50 against Fatty acid synthase, in the experiment on MCF7 [1] (setting [3]) and in the experiment on MCF7 [2] (setting [3]) were more than 169 µM, 40.5 µg/mL (≈ 137 µM) and more than 50 µg/mL, respectively.
`CCCC/C=C/C=C/[C@@]1(C)SC(O)=CC1=O`: in the experiment on Mus musculus, the Weight loss is on record as 11%. Besides, the IC50 was 36.5 µM on Fatty acid synthase, 60 µg/mL (≈ 252 µM) in the experiment on MCF7 [1] (setting [3]) and 22.6 µg/mL (≈ 94.8 µM) in the experiment with MCF7 [2] (setting [3]).
With `CCCCCCCC[C@@]1(C)SC(=O)C=C1OC(=O)OCC`, in the experiment on Mus musculus, the Weight loss was 7.1%. Further, the 50% inhibitory concentration (IC50) is 14.6 µM on Fatty acid synthase, 15.1 µg/mL (≈ 48 µM) in the experiment on MCF7 [1] (setting [3]) and 14.5 µg/mL (≈ 46.1 µM) with MCF7 [2] (setting [3]).
`C=C/C(C)=C/[C@@]1(C)SC(=O)C=C1O` displayed a Weight loss in the experiment on Mus musculus of 7.8%. Also, the IC50 at Fatty acid synthase was 42.8 µM; in the experiment with MCF7 [1] (setting [3]) it was more than 80 µg/mL.
For the compound `CCCCCC[C@@]1(C)SC(=O)C=C1OCC(=O)NCC(=O)OC`, the IC50 is more than 146 µM against Fatty acid synthase, 40.5 µg/mL (≈ 118 µM) in the experiment with MCF7 [1] (setting [3]) and 9.8 µg/mL (≈ 28.5 µM) with MCF7 [2] (setting [3]).
`COC1=CC(=O)S[C@]1(C)Cc1ccccc1`: the IC50 at Fatty acid synthase was more than 213 µM; in the experiment on MCF7 [2] (setting [3]) it was more than 50 µg/mL.
In the case of `CCCCCCCC[C@@]1(C)SC(=O)C=C1OCCCCCl`, the IC50 is more than 150 µM against Fatty acid synthase, 35.3 µg/mL (≈ 106 µM) with MCF7 [1] (setting [3]) and more than 50 µg/mL in the experiment with MCF7 [2] (setting [3]).
The corresponding values for `CCCCCCCC[C@@]1(C)SC(O)=C(C(=O)OC)C1=O` are more than 166 µM, 47.2 µg/mL (≈ 157 µM) and 18.7 µg/mL (≈ 62.2 µM).
The corresponding values for `CCCCCC[C@@]1(C)SC(O)=CC1=O` are more than 233 µM, more than 80 µg/mL and 16.5 µg/mL (≈ 77 µM).
Take `C=CCOC1=C(C)C(=O)S[C@]1(C)CCCCCCCC`: the IC50 against Fatty acid synthase is more than 169 µM; with MCF7 [1] (setting [3]), 34.7 µg/mL (≈ 117 µM); in the experiment with MCF7 [2] (setting [3]), more than 50 µg/mL.
The compound `CCCCCCCC[C@@]1(C)SC(=O)C=C1OC(=O)OC` displayed a Weight loss in the experiment with Mus musculus of 6.1%. The IC50 against Fatty acid synthase was 6.99 µM; in the experiment with MCF7 [1] (setting [3]) it was 21.6 µg/mL (≈ 71.9 µM); with MCF7 [2] (setting [3]), 10.7 µg/mL (≈ 35.6 µM).
Consider `CC/C=C/C=C/[C@@]1(C)SC(O)=CC1=O`, for which, in the experiment with Mus musculus, the Weight loss was determined as 3.2%. The IC50 is more than 238 µM at Fatty acid synthase, more than 80 µg/mL with MCF7 [1] (setting [3]) and 16.9 µg/mL (≈ 80.4 µM) with MCF7 [2] (setting [3]).
For `CCCCCCCC[C@@]1(C)SC(O)=C(C(=O)C(F)(F)F)C1=O`, the results for the IC50 at Fatty acid synthase, with MCF7 [1] (setting [3]) and in the experiment on MCF7 [2] (setting [3]) were 121 µM, 18.4 µg/mL (≈ 54.4 µM) and 14.7 µg/mL (≈ 43.4 µM), respectively.
The compound `CCCCCC[C@@]1(C)SC(=O)C=C1OCC(=O)NCC(=O)O` registered a Weight loss in the experiment with Mus musculus of 3.5%. For the same compound, the IC50 on Fatty acid synthase was more than 152 µM; with MCF7 [2] (setting [3]), 6.6 µg/mL (≈ 20 µM).
On to `CCCCCC[C@@]1(C)SC(=O)C=C1OCC(=O)NCCCBr`, for which the IC50 is more than 127 µM against Fatty acid synthase, 21 µg/mL (≈ 53.5 µM) in the experiment on MCF7 [1] (setting [3]) and 6.7 µg/mL (≈ 17.1 µM) with MCF7 [2] (setting [3]).
The corresponding values for `CCCCCCCC[C@@]1(C)SC(=O)C=C1OC(=O)CC` are more than 168 µM, 26.8 µg/mL (≈ 89.8 µM) and 22.6 µg/mL (≈ 75.7 µM).
In the case of `CCCCCCCC[C@@]1(C)SC(=O)C=C1OCC(=O)O`, the IC50 on Fatty acid synthase is more than 166 µM; with MCF7 [2] (setting [3]), 13.8 µg/mL (≈ 45.9 µM).
`C=CCOC1=CC(=O)S[C@]1(C)CCCCCC`: the IC50 is more than 197 µM on Fatty acid synthase, 9 µg/mL (≈ 35.4 µM) with MCF7 [1] (setting [3]) and more than 50 µg/mL in the experiment on MCF7 [2] (setting [3]).
The corresponding values for `C=CCC1=C(O)S[C@](C)(CCCCCCCC)C1=O` are 9.91 µM, 44.4 µg/mL (≈ 157 µM) and 34.8 µg/mL (≈ 123 µM).
`C#CCOC1=CC(=O)S[C@]1(C)CCCCCC`: the concentration for half-maximal inhibition (IC50) at Fatty acid synthase is more than 198 µM; in the experiment with MCF7 [1] (setting [3]), 8.9 µg/mL (≈ 35.3 µM); in the experiment with MCF7 [2] (setting [3]) it was 21.9 µg/mL (≈ 86.8 µM).
On the same counts, the results for `CCCCCCCC[C@@]1(C)SC(=O)C(C)=C1OC` are more than 185 µM, 17.3 µg/mL (≈ 64 µM) and more than 50 µg/mL.
Regarding `CCCCCCCC[C@@]1(C)SC(O)=C(C(C)O)C1=O` (stereo in doubt; 29), the Weight loss in the experiment on Mus musculus (60 mg/kg) was 3.5%. The IC50 at Fatty acid synthase is 19.9 µM; with MCF7 [1] (setting [3]), 23.9 µg/mL (≈ 83.4 µM); with MCF7 [2] (setting [3]) it was 17.6 µg/mL (≈ 61.4 µM).
For the compound `CCCCCCCC[C@@]1(C)SC(O)=C(C(C)O)C1=O` (stereo in doubt; 30), the Weight loss in the experiment on Mus musculus (60 mg/kg) was 0.2%. In addition, the IC50 was 11.5 µM against Fatty acid synthase, 21 µg/mL (≈ 73.3 µM) with MCF7 [1] (mcf7) and 21.7 µg/mL (≈ 75.8 µM) in the experiment with MCF7 [2] (mcf7).
`C=C/C(C)=C/[C@@]1(C)SC(=O)C(C)=C1O` (stereo in doubt; form 1) [THIOLACTOMYCIN]: the values for the IC50 against Fatty acid synthase, in the experiment with MCF7 [1] (setting [3]) and in the experiment on MCF7 [2] (setting [3]) were 100 µM, more than 80 µg/mL and 38.4 µg/mL (≈ 183 µM), respectively.
Compound `C=C/C(C)=C/[C@@]1(C)SC(=O)C(C)=C1O` (stereo in doubt; form 2) [THIOLACTOMYCIN] gave a Weight loss with Mus musculus of 2.6%. Moreover, the figures for the IC50 against Fatty acid synthase and in the experiment on MCF7 [2] (mcf7) were 143 µM and 41.8 µg/mL (≈ 199 µM), respectively.
